Reference: ChEMBL document CHEMBL1153551, “Resveratrol modulates phagocytosis of bacteria through an NF-kappaB-dependent gene program” (Antimicrob Agents Chemother, 2008)
Calls of active or inactive are those of the source.

Tests used:
[1] = test system: RAW264.7; assay: Inhibition of phagocytosis of FITC-conjugated Staphylococcus aureus 209P in mouse RAW264.7 cells using trypan blue staining after 80 mins by flow cytometry; assay type: functional, cell-based
[2] = test system: THP-1; assay: Inhibition of heat killed Staphylococcus aureus 209P-induced TNF alpha production in human THP1 cells at 1 to 100 uM after 6 hrs by ELISA; assay type: functional, cell-based
How it was run: (§1)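 THP-1 or RAW264.7 cells (1 × 10⁶/well, 16 h) were washed and pretreated 1 h with resveratrol. Serum-free stimulation with heat-killed E. coli or S. aureus at 1:100 followed for 0, 2, 4 or 6 h. TNF-α in supernatants (400 × g spin) was measured by ELISA: human kit for THP-1, mouse kit for RAW264.7. Triplicates.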

[3] = test system: HEK293; assay: Inhibition of heat killed Staphylococcus aureus 209P-induced NF-kappaB activation in HEK293 cells expressing TLR2 pretreated for 1 hr before 6 hrs heat killed bacterial stimulation by luciferase reporter gene assay; assay type: cell-based; conditions: Homo sapiens
How it was run: (§2)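 293/TLR2 cells (1 × 10⁵/well) were transfected with 50 ng pNF-κB-Luc, 5 ng pRL-TK and 445 ng pcDNA3. After 24 h they were pretreated 1 h with resveratrol, then stimulated 6 h serum-free with FSL-1 (1, 10, 100 nM) or heat-killed E. coli or S. aureus (1:1, 1:10, 1:100). Dual luciferase readout, triplicates.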

[4] = test system: HEK293; assay: Inhibition of FSL1-induced NF-kappaB activation in HEK293 cells expressing TLR2 pretreated for 1 hr before 6 hrs-FSL1 stimulation by luciferase reporter gene assay; assay type: cell-based; conditions: Homo sapiens; how it was run: as §2
[5] = test system: RAW264.7; assay: Inhibition of phagocytosis of FITC-conjugated Escherichia coli K12 in mouse RAW264.7 cells using trypan blue staining after 60 mins by flow cytometry; assay type: functional, cell-based
How it was run: (§3)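 Serum-free THP-1 or RAW264.7 cells were treated 1 h with resveratrol, then incubated 0, 20, 40, 60 or 80 min with heat-killed FITC-E. coli at 1:100 cell:bacterium. Outer fluorescence was quenched with 0.2% trypan blue and cells fixed in 1% paraformaldehyde. Internalized fluorescence was read as flow cytometry MFI; mean and SD of triplicates.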

[6] = test system: HEK293; assay: Inhibition of heat killed Escherichia coli K12-induced nuclear translocation of p65 element of NF-kappaB in HEK293 cells expressing TLR2 at 100 uM pretreated for 1 hr before 6 hrs heat killed bacterial stimulation by immunostaining method; assay type: cell-based; conditions: Homo sapiens
How it was run: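 293/TLR2 cells on poly-L-lysine coverslips were given 100 μM resveratrol or 0.1% DMSO for 1 h, then heat-killed E. coli or S. aureus (1:100) for 6 h. Cells were fixed in methanol at −20°C for 5 min and stained with rabbit anti-p65 pAb (1 μg/ml, 45 min RT), then Alexa 594 anti-rabbit IgG. Nuclear p65 was viewed by confocal microscopy.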

[7] = test system: RAW264.7; assay: Inhibition of phagocytosis of FITC-conjugated Staphylococcus aureus 209P in mouse RAW264.7 cells using trypan blue staining after 60 mins by flow cytometry; assay type: functional, cell-based
[8] = test system: RAW264.7; assay: Inhibition of heat killed Escherichia coli K12-induced TNF alpha production in mouse RAW264.7 cells at 1 to 100 uM after 6 hrs by ELISA; assay type: functional, cell-based; how it was run: as §1
[9] = test system: THP-1; assay: Inhibition of phagocytosis of FITC-conjugated Staphylococcus aureus 209P in human THP1 cells using trypan blue staining after 80 mins by flow cytometry; assay type: functional, cell-based
[10] = test system: THP-1; assay: Inhibition of phagocytosis of FITC-conjugated Escherichia coli K12 in human THP1 cells assessed as reduction in ratio of number of bacterial cells to phagocytes using trypan blue staining by flow cytometry; assay type: functional, cell-based
How it was run: (§4)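 THP-1 or RAW264.7 cells received resveratrol for 1 h serum-free, then a range of doses of heat-killed FITC-E. coli or FITC-S. aureus. Trypan blue (0.2%) quenched bound bacteria and 1% paraformaldehyde fixed the cells. Flow cytometry MFI of internalized bacteria was plotted against bacterial dose; triplicates.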

[11] = test system: THP-1; assay: Inhibition of phagocytosis of FITC-conjugated Staphylococcus aureus 209P in human THP1 cells assessed as reduction in ratio of number of bacterial cells to phagocytes using trypan blue staining by flow cytometry; assay type: functional, cell-based; how it was run: as §4
[12] = test system: RAW264.7; assay: Inhibition of FSL-1-induced increase in phagocytosis of FITC-conjugated Staphylococcus aureus 209P in mouse RAW264.7 cells using trypan blue staining after 20 mins by flow cytometry; assay type: functional, cell-based
How it was run: (§5)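 THP-1 or RAW264.7 cells (1 × 10⁶/ml) were pretreated 24 h with FSL-1 (0, 1, 10, 100 nM), washed, then given resveratrol (10, 50, 100 μM) for 1 h serum-free. Heat-killed FITC-E. coli (1:10) or FITC-S. aureus (1:100) followed. Surface fluorescence was quenched with 0.2% trypan blue and cells fixed in 1% paraformaldehyde. Flow cytometry mean fluorescence intensity, triplicates.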

[13] = test system: RAW264.7; assay: Inhibition of phagocytosis of FITC-conjugated Staphylococcus aureus 209P in mouse RAW264.7 cells assessed as reduction in ratio of number of bacterial cells to phagocytes using trypan blue staining by flow cytometry; assay type: functional, cell-based; how it was run: as §4
[14] = test system: THP-1; assay: Inhibition of phagocytosis of FITC-conjugated Staphylococcus aureus 209P in human THP1 cells using trypan blue staining after 60 mins by flow cytometry; assay type: functional, cell-based
[15] = test system: HEK293; assay: Inhibition of DC-SIGN expression in HEK293 cells expressing DC-SIGN at 100 uM by Western blot analysis; assay type: functional, cell-based; conditions: Homo sapiens
How it was run: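 293/DC-SIGN cells (1 × 10⁷ per 10-cm dish, DMEM complete medium, 16 h) were washed and exposed to 100 μM resveratrol for 0, 30, 60, 90 or 120 min. Lysates in SDS sample buffer with protease inhibitors were boiled and run on 10% SDS-PAGE, then blotted to nitrocellulose. Probes were anti-DC-SIGN or anti-β-actin mAb (4°C overnight), then HRP anti-mouse IgG.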

[16] = test system: THP-1; assay: Inhibition of phagocytosis of FITC-conjugated Escherichia coli K12 in human THP1 cells using trypan blue staining after 60 mins by flow cytometry; assay type: functional, cell-based; how it was run: as §3
[17] = test system: RAW264.7; assay: Inhibition of phagocytosis of FITC-conjugated Escherichia coli K12 in mouse RAW264.7 cells using trypan blue staining after 20 mins by flow cytometry; assay type: functional, cell-based; how it was run: as §3
[18] = test system: THP-1; assay: Inhibition of FSL1-induced upregulation of DC-SIGN mRNA expression in human THP1 cells at 100 uM after 1 hr by RT-PCR; assay type: functional, cell-based
How it was run: (§6)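 Serum-free THP-1 cells primed 24 h with 100 nM FSL-1 were given 100 μM resveratrol or 0.1% DMSO for 1 h. Total RNA from 5 × 10⁶ cells was reverse-transcribed with oligo(dT) and PCR-amplified for MSR1, CD36, DC-SIGN and Dectin-1 (30 cycles) with β-actin as reference (25 cycles). Products were resolved on 3% agarose with ethidium bromide.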

[19] = test system: RAW264.7; assay: Inhibition of heat killed Staphylococcus aureus 209P-induced TNF alpha production in mouse RAW264.7 cells at 1 to 100 uM after 6 hrs by ELISA; assay type: functional, cell-based; how it was run: as §1
[20] = test system: THP-1; assay: Inhibition of FSL-1-induced increase in phagocytosis of FITC-conjugated Escherichia coli K12 in human THP1 cells using trypan blue staining after 20 mins by flow cytometry; assay type: functional, cell-based; how it was run: as §5
[21] = test system: THP-1; assay: Inhibition of FSL1-induced upregulation of CD36 mRNA expression in human THP1 cells at 100 uM after 1 hr by RT-PCR; assay type: functional, cell-based; how it was run: as §6

Measured: Activity

Oc1ccc(/C=C/c2cc(O)cc(O)c2)cc1
active: [1] Dose-dependent effect | [2] | [3] | [4] Dose-dependent effect | [5] Dose-dependent effect | [6] | [7] Dose-dependent effect | [8] | [9] Dose-dependent effect | [10] | [11] | [12] Dose-dependent effect | [13] | [14] Dose-dependent effect | [15] | [16] Dose-dependent effect | [17] Dose-dependent effect | [18] | [19] | [20] Dose-dependent effect | [21]
